Data set [1] concerns Intestine. The data set is described as follows: Drug uptake in mouse intestine at 50 mg/kg, po in 20% HP-beta-CD measured at 8 hrs post dose. Format: ADME, organism-based. Details: dose 50 mg/kg, route oral; call rule not given here. The following applies: in vivo. The method, boiled down:
(§1)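 Female Swiss Webster mice, 8 weeks old, given a single 50 mg/kg oral gavage dose in 20% HPβCD or 20% Kolliphor. Tissues taken from three mice at 2 and 8 h post dose. Homogenized by probe sonication in PBS (1:4 w/v), protein precipitated with acetonitrile, and compound measured by LC-MS/MS in μM.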

For data set [2], the system named is Liver. The data set is described as follows: Drug uptake in mouse liver at 50 mg/kg, po in 20% Kolliphor measured at 8 hrs post dose. The arrangement: dose 50 mg/kg, route oral. The following applies: in vivo. Format: ADME, organism-based. A digest of the protocol: as §1
In data set [3] the test system is Lung. Description: Drug uptake in mouse lung at 50 mg/kg, po in 20% Kolliphor measured at 8 hrs post dose. Format: ADME, organism-based. Details: dose 50 mg/kg, route oral. The conditions noted are these: in vivo. The method, boiled down:
as §1

Data set [4] has as its system Heart. The data set is described as follows: Drug uptake in mouse heart at 50 mg/kg, po in 20% Kolliphor measured at 8 hrs post dose. Format: ADME, organism-based. The arrangement: dose 50 mg/kg, route oral. The conditions noted are these: in vivo. The method, boiled down:
as §1

Data set [5] is described as follows: Drug uptake in mouse fat at 50 mg/kg, po in 20% Kolliphor measured at 8 hrs post dose. The data set is classed as ADME, organism-based, Adipose tissue. The arrangement: dose 50 mg/kg, route oral. The conditions noted are these: in vivo. A digest of the protocol:
as §1

Data set [6] is described as follows: Drug uptake in mouse skeletal muscle at 50 mg/kg, po in 20% Kolliphor measured at 8 hrs post dose. The data set is classed as ADME, organism-based, Muscle tissue. The arrangement: dose 50 mg/kg, route oral. The conditions noted are these: in vivo. The method, boiled down:
as §1

The test system of data set [7] is Liver. The data set is described as follows: Drug uptake in mouse liver at 50 mg/kg, po in 20% HP-beta-CD measured at 8 hrs post dose. Format: ADME, organism-based. The arrangement: dose 50 mg/kg, route oral. The conditions noted are these: in vivo. A digest of the protocol:
as §1

The subject of data set [8] is Lung. The data set is described as follows: Drug uptake in mouse lung at 50 mg/kg, po in 20% HP-beta-CD measured at 8 hrs post dose. The data set is classed as ADME, organism-based. The following applies: in vivo. Details: dose 50 mg/kg, route oral. A digest of the protocol: as §1
In data set [9] the test system is Heart. Description: Drug uptake in mouse heart at 50 mg/kg, po in 20% HP-beta-CD measured at 8 hrs post dose. The data set is classed as ADME, organism-based. Details: dose 50 mg/kg, route oral. The conditions noted are these: in vivo. A digest of the protocol:
as §1

Data set [10] in a line: Drug uptake in mouse fat at 50 mg/kg, po in 20% HP-beta-CD measured at 8 hrs post dose. Format: ADME, organism-based, Adipose tissue. The arrangement: dose 50 mg/kg, route oral. The following applies: in vivo. The method, boiled down:
as §1

A short description of data set [11]: Drug uptake in mouse skeletal muscle at 50 mg/kg, po in 20% HP-beta-CD measured at 8 hrs post dose. The arrangement: dose 50 mg/kg, route oral. The conditions noted are these: in vivo. The data set is classed as ADME, organism-based, Muscle tissue. A digest of the protocol:
as §1

In data set [12] the test system is Trypanosoma cruzi. The data set is described as follows: Antitrypanosomal activity against Trypanosoma cruzi Y luc infected in mouse assessed as inhibition of parasitemia at 25 mg/kg, po bid in 20% Kolliphor administered for 4 consecutive days starting on day 3 of infection measured on day 7 post infection relative to vehicle-treated control. Format: functional. A digest of the protocol: (§2)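 Female Swiss Webster mice, 8 weeks old, infected ip with 10^5 T. cruzi Y luc trypomastigotes. Only mice with detectable luminescence on day 3 were treated. Compound given by oral gavage bid for four days, as a suspension in 20% HPβCD or a solution in 20% Kolliphor, five mice per group. Vehicle group and benznidazole 50 mg/kg served as controls. On day 7, mice were injected ip with 150 mg/kg d-luciferin and imaged after 5 min under isoflurane. Percent inhibition calculated against untreated mice; two-tailed paired t test.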

Data set [13] deals with Trypanosoma cruzi. Description: Antitrypanosomal activity against Trypanosoma cruzi Y luc infected in mouse assessed as inhibition of parasitemia at 50 mg/kg, po bid in 20% Kolliphor administered for 4 consecutive days starting on day 3 of infection measured on day 7 post infection relative to vehicle-treated control. The data set is classed as functional. The method, boiled down: as §2

The test system of data set [14] is Liver microsome. The data set is described as follows: Half life in rat liver microsomes. The data set is classed as ADME. (Microsomes from liver hold many membrane-bound enzymes, among them those of drug oxidation.)
The subject of the next data set is C2C12. The data set is described as follows: Cytotoxicity against mouse C2C12 cells up to 10 uM. The data set is classed as cell-based. A digest of the protocol: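 Mouse C2C12 myoblasts infected with T. cruzi CA-I/72, then exposed at 24 h postinfection to compound at 10 μM down to 5 pM in 5-fold steps for 72 h at 37 °C. Cells fixed in paraformaldehyde, stained with DAPI and scored by automated imaging. Triplicate wells; uninfected and infected untreated wells as controls.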

Data set [15] concerns Intestine. Description: Drug uptake in mouse intestine at 50 mg/kg, po in 20% Kolliphor measured at 8 hrs post dose. The data set is classed as ADME, organism-based. The arrangement: dose 50 mg/kg, route oral. The following applies: in vivo. The method, boiled down:
as §1

For data set [16], the system named is Trypanosoma cruzi. The data set is described as follows: Antitrypanosomal activity against Trypanosoma cruzi Y luc infected in mouse assessed as inhibition of parasitemia at 40 mg/kg, ip bid in 60% DMSO administered for 4 consecutive days starting on day 3 of infection measured on day 7 post infection relative to vehicle-treated control.
Data set [17] has as its system Liver microsome. The data set is described as follows: Half life in human liver microsomes. Format: ADME.
Data set [18] concerns Liver. Description: Half life in mouse liver microsomes. The data set is classed as ADME.
Data set [19] in a line: Half life in mouse at 50 mg/kg, po in 20% Kolliphor. The data set is classed as ADME, organism-based. The conditions noted are these: in vivo. Details: dose 50 mg/kg, route oral. The method, boiled down:
(§3)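 Female Swiss Webster mice, 8 weeks old, given one oral gavage dose of 50 mg/kg as a 10 mg/mL preparation in the named vehicle (20% HPβCD suspension or 20% Kolliphor). Plasma sampled at about 0.25, 0.5, 1, 2, 4, 6, 8, 12 and 24 h, n = 3 per time point. Protein precipitated with 5 volumes acetonitrile, filtered, then LC-MS/MS. Values are averages of three mice.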

The nature of data set [20]: Tmax in mouse at 50 mg/kg, po in 20% Kolliphor. The data set is classed as ADME, organism-based. The arrangement: dose 50 mg/kg, route oral. The conditions noted are these: in vivo. A digest of the protocol: as §3
Data set [21] can be described thus: Cmax in mouse at 50 mg/kg, po in 20% Kolliphor. Format: ADME, organism-based. Details: dose 50 mg/kg, route oral. The conditions noted are these: in vivo. The method, boiled down:
as §3

Data set [22] is described as follows: AUClast in mouse at 50 mg/kg, po in 20% Kolliphor. The data set is classed as ADME, organism-based. The arrangement: time 0 - last, dose 50 mg/kg, route oral. The conditions noted are these: plasma. A digest of the protocol: as §3
A short description of data set [23]: Clearance in mouse at 50 mg/kg, po in 20% Kolliphor. Format: ADME, organism-based. Details: dose 50 mg/kg, route oral. The conditions noted are these: in vivo. A digest of the protocol:
as §3

Experimental findings from ChEMBL document CHEMBL3352430, “4-Aminopyridyl-based CYP51 inhibitors as anti-Trypanosoma cruzi drug leads with improved pharmacokinetic profile and in vivo potency” (J Med Chem, 2014) are described below.

Broadly, the inhibition in vivo is the share of the control response that was lost under treatment. The term half-life denotes the time in which the quantity being followed falls by half. Lower therefore signals fast loss. What is called Tmax is the time at which the peak concentration occurs. Broadly, the Cmax is the highest concentration seen after dosing. The term AUC(0-t) denotes exposure summed from dosing to a finite time, without extrapolation to infinity. Lower therefore signals low exposure. The term CL/F denotes the apparent clearance, not corrected for the fraction that reaches the circulation.

As to `O=C(N[C@H](Cc1c[nH]c2ccccc12)C(=O)Nc1ccncc1)c1ccc(-c2cccc(F)c2)cc1F`, the Drug uptake entry (with Intestine [1]; in the data set with Liver [2]; in the data set on Lung [3]; in the data set with Heart [4]; in data set [5]; in data set [6]) was “Active” each time. Besides, the Drug uptake result (in the data set on Liver [7]; in the data set on Lung [8]; with Heart [9]; in data set [10]; in data set [11]; with Intestine [15]) was “Active” throughout. For the same molecule, in the data set with Trypanosoma cruzi [12], the inhibition in vivo at 25 mg/kg stood at 47.4%. For the same molecule, the inhibition in vivo at 50 mg/kg in the data set on Trypanosoma cruzi [13] turned out to be 71.3%. Further, the t1/2 in the data set with Liver microsome [14] was found to be 20 min. Further, the Activity result in the data set on C2C12 is “Non-toxic”. For the same molecule, in the data set with Trypanosoma cruzi [16], the inhibition in vivo at 40 mg/kg was 51.6%.
Consider `O=C(N[C@H](Cc1c[nH]c2ccccc12)C(=O)Nc1ccncc1)c1ccc(-c2ccc(OCc3ccc(F)cc3)c(F)c2)cc1F`, for which the Drug uptake result (in the data set with Intestine [1]; in the data set with Liver [2]; in the data set with Lung [3]; in the data set with Heart [4]; in data set [5]; in [6]) was “Active” each time. Besides, the Drug uptake result (in the data set with Liver [7]; in the data set on Lung [8]; in the data set with Heart [9]; in data set [10]; in data set [11]; in the data set with Intestine [15]) was “Active” each time. For the same molecule, the inhibition in vivo at 25 mg/kg with Trypanosoma cruzi [12] was found to be 75.6%. The t1/2 with Liver microsome [17] is 15 min; in the data set on Liver microsome [14] it was 39 min; in the data set on Liver [18], 67 min. Also, in the data set with C2C12, the Activity entry was “Non-toxic”. In addition, the inhibition in vivo at 40 mg/kg in the data set on Trypanosoma cruzi [16] was found to be 96.9%.
Regarding `CC(=O)N1CCN(c2ccc(C(=O)N[C@H](Cc3c[nH]c4ccccc34)C(=O)Nc3ccncc3)c(F)c2)CC1`, the Drug uptake entry (with Intestine [1]; in the data set on Liver [2]; with Lung [3]; in the data set on Heart [4]; in data set [5]; in data set [6]) was “Active” each time. Besides, the Drug uptake result (with Liver [7]; in the data set with Lung [8]; in the data set with Heart [9]; in [10]; in data set [11]; in the data set with Intestine [15]) was “Active” in each case. Further, the t1/2 in the data set on Liver microsome [17] was 64 min; in the data set with Liver microsome [14], 18 min; in the data set on Liver [18], 13 min. The Activity entry in the data set on C2C12 was “Non-toxic”. The inhibition in vivo at 40 mg/kg in the data set with Trypanosoma cruzi [16] is 52%.
Turning to `O=C(N[C@H](Cc1c[nH]c2ccccc12)C(=O)Nc1ccncc1)c1ccc(N2CCN(c3cccc(Cl)c3)CC2)cc1F`, the Drug uptake entry (with Intestine [1]; in the data set on Liver [2]; in the data set with Lung [3]; in the data set on Heart [4]; in [5]; in data set [6]) was “Active” in each case. In addition, the Drug uptake entry (in the data set on Liver [7]; with Lung [8]; in the data set with Heart [9]; in data set [10]; in data set [11]; with Intestine [15]) was “Active” throughout. The inhibition in vivo at 25 mg/kg in the data set with Trypanosoma cruzi [12] amounted to 73.6%. Further, in the data set with Trypanosoma cruzi [13], the inhibition in vivo at 50 mg/kg is 97.6%. Further, the t1/2 in the data set with Liver microsome [14] stood at 21 min; in the data set on Liver [18], 33 min. Besides, the Activity result with C2C12 is “Non-toxic”.
In the case of `O=C(N[C@H](Cc1c[nH]c2ccccc12)C(=O)Nc1ccncc1)c1ccc(-c2ccc(F)c(F)c2)cc1F`, the Drug uptake entry (in the data set with Intestine [1]; with Liver [2]; with Lung [3]; with Heart [4]; in data set [5]; in data set [6]) was “Active” each time. Besides, the Drug uptake entry (in the data set with Liver [7]; with Lung [8]; in the data set on Heart [9]; in data set [10]; in [11]; in the data set on Intestine [15]) was “Active” each time. Moreover, the inhibition in vivo at 25 mg/kg in the data set with Trypanosoma cruzi [12] stood at 41.5%. For the same molecule, in the data set with Trypanosoma cruzi [13], the inhibition in vivo at 50 mg/kg came out at 78.5%. In addition, the Activity entry with C2C12 is listed as “Non-toxic”. This molecule showed a half-life in data set [19] of 197 min. Further, the Tmax in data set [20] was 120 min. In addition, in [21], the Cmax stood at 3.71 µM. In [22], the AUC(0-t) amounted to 32.5 µM·h. The molecule further displayed a CL/F in [23] of 53.8 mL/min/kg. In addition, the inhibition in vivo at 40 mg/kg with Trypanosoma cruzi [16] amounted to 83.6%.
On to `O=C(N[C@H](Cc1c[nH]c2ccccc12)C(=O)Nc1ccncc1)c1ccc(-c2cc(F)ccc2F)cc1F`, for which the Drug uptake entry (with Intestine [1]; in the data set on Liver [2]; in the data set with Lung [3]; with Heart [4]; in [5]; in [6]) was “Active” each time. Moreover, the Drug uptake result (in the data set with Liver [7]; in the data set on Lung [8]; in the data set with Heart [9]; in [10]; in [11]; in the data set with Intestine [15]) was “Active” throughout. Moreover, in the data set on Trypanosoma cruzi [12], the inhibition in vivo at 25 mg/kg was 72.2%. Besides, the Activity result in the data set with C2C12 is “Non-toxic”. In addition, the inhibition in vivo at 40 mg/kg in the data set with Trypanosoma cruzi [16] is 35.4%.
